According to article PMC3445775 (Hepatology (Baltimore, Md.), 2012):
Entries after “also recorded” stand apart in the source; their conditions may differ.

Experiments:
human FATP5 = target: T1, human FATP5 (Homo sapiens, UniProt Q9Y2P5); format: cell-based
T1 sequence (Q9Y2P5 1-690): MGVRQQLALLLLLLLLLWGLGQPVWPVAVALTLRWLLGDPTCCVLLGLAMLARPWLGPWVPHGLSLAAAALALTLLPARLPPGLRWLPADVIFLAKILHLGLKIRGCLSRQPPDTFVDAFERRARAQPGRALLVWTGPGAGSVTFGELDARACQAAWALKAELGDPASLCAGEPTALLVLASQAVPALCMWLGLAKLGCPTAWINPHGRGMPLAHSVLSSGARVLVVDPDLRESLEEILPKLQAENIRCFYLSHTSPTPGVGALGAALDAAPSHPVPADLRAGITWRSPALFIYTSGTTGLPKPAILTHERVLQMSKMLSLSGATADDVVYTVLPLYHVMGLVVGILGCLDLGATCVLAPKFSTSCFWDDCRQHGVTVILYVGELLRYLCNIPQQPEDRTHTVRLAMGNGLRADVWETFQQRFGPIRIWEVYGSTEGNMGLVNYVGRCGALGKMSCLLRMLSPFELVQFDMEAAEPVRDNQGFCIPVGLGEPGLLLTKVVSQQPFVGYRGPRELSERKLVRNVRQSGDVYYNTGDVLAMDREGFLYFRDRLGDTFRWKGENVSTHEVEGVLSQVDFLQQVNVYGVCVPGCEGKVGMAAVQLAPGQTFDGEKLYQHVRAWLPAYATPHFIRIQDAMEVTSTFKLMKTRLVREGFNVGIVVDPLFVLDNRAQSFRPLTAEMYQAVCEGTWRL
Summary of the method: (§1)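 HEK-293 cells stably expressing human FATP4, FATP2 or FATP5 were maintained in DMEM/10% FBS with 1 mg/ml G418. Cells were plated at 30,000–50,000/well overnight to 50–70% confluency. They were preincubated 30 min (5% CO2) with test compound, diluted from DMSO stock into HBSS with 20 mM HEPES, 4.5 g/L glucose and 0.1% fatty-acid-free BSA. Compound in quencher mix containing 2 μM C1-BODIPY-C12 was then added. Fluorescence (ex 488/em 515 nm, bottom read) was recorded every 2 min for 2 h, and uptake velocities were derived by linear regression.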

human FATP2 = human FATP2 (Homo sapiens, UniProt O14975); format: cell-based
Summary of the method: as §1

hsFATP4 = hsFATP4 (Homo sapiens, UniProt Q6P1M0); test: Quencher-based LCFA uptake assay, FATP4 expressing 293 cells; format: cell-based; settings: result in words
Sequence of hsFATP4 (Q6P1M0 whole entry): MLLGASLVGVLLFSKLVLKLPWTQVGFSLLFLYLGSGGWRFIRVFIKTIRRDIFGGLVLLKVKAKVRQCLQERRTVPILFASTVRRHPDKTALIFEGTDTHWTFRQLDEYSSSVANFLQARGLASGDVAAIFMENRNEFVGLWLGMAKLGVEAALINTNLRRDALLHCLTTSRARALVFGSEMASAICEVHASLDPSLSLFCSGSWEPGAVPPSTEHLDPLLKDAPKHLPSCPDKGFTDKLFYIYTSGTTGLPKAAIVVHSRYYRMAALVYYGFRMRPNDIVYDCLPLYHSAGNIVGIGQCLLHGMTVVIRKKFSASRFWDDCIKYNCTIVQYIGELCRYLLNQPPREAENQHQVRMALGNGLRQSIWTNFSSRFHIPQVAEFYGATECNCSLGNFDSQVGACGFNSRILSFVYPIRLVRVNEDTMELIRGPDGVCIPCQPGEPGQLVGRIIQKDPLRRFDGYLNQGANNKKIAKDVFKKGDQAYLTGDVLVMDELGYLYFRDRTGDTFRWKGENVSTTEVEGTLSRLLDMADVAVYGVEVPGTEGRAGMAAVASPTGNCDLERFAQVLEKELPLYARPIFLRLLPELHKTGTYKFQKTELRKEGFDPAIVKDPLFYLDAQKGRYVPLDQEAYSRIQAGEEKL
Summary of the method: as §1

FATP5 and FATP2 = test: Inhibition reversibility assay; format: cell-based, human; settings: 30 min treatment followed by brief washes with PBS
293 cells = test: XTT toxicity assay, stable 293 cell lines; format: cell-based, human; settings: 48 hours
Summary of the method: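 Stable 293 cells in DMEM/FBS were incubated overnight in 5% CO2. The indicated test compound or DMSO control was added, and after a further 48 h viability was measured with an XTT kit per the manufacturer's instructions.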

[1] = test system: primary mouse hepatocytes from C57Bl/6 animals; test: Quencher based LCFA uptake assay, wild-type mouse primary hepatocytes; format: cell-based
[2] = test system: primary hepatocytes from FATP5-null animals; test: Quencher based LCFA uptake assay, FATP5-null mouse primary hepatocytes; format: cell-based; settings: FATP5 KO
Summary of the method: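 Primary hepatocytes from FATP5-null mice were isolated by portal-vein perfusion and collagenase digestion. Viability was checked by trypan blue, and cells were plated on collagen (150,000 cells/well) in DMEM/FBS with insulin-transferrin-selenium overnight. Test compound from DMSO stock in HBSS (20 mM HEPES, 4.5 g/L glucose, 0.1% fatty-acid-free BSA) was applied for 30 min. It was replaced by the same compound in quencher mix with 2 μM C1-BODIPY-C12. Bottom-read fluorescence (ex 488/em 515 nm) was taken every 2 min for 2 h, and velocities were obtained by linear regression.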

[3] = test system: primary mouse hepatocytes; test: XTT viability of primary mouse hepatocytes; format: cell-based; settings: 48 hour treatment
[4] = test system: Mouse primary hepatocytes; test: Uptake assay of radiolabeled compounds, primary hepatocytes; format: cell-based; settings: 5 μM DCA
hepatic LCFA uptake = test: Non-radioactive in vivo hepatic LCFA uptake assay; set-up: species or system mouse
[5] = test system: hepatic triglyceride accumulation; test: Chronic bile acid injection during high-fat diet; format: in vivo, mouse; settings: 3.2 mg/kg s.c. daily
Summary of the method: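 Individually housed mice on a high-fat diet (60% calories from fat) received daily s.c. injections of test compound, 3.2 mg/kg in 20 μl DMSO, above the right hip for 47 days. Controls received DMSO vehicle. Mice were fasted 4 h and euthanised with CO2, and injection sites were checked for precipitate. Liver lysates were assayed for protein (BCA) and TAG.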

hepatic TAG content = test: 7 week bile acid supplemented high-fat diet feeding; format: in vivo, mouse
[6] = test system: acute liver LCFA absorption; test: 1 week DCA/high-fat food feeding pilot; format: in vivo, mouse
[7] = test system: intestinal fatty acid absorption; test: Non-radioactive intestinal in vivo LCFA absorption assay; set-up: species or system mouse; settings: gavage of olive oil/BODIPY-FFA with 0.05% DCA
Summary of the method: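 Mice were gavaged with 200 μl of olive oil/20 μM BODIPY-FFA containing 0% or 0.05% bile acid. Blood was drawn at 0, 30, 60, 120 and 240 min after gavage, and serum fluorescence at 515 nm was read on a plate reader.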

TGR5 = settings: ref [33], [34]; cited from earlier work
[8] = test system: primary human hepatocytes; test: FACS-based LCFA uptake assay, primary human hepatocytes; format: cell-based; settings: 10 or 100 μM, viable cells
Summary of the method: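 Suspended primary human hepatocytes were pretreated with test compound at 10 or 100 μM in DMEM (37°C, 5% CO2, 30 min). C1-BODIPY-C12 bound to 0.1% BSA was then added to a final 2 μM for 30 min at 37°C. Uptake was stopped on ice, and cells were centrifuged at 4°C and resuspended in cold PBS. Propidium iodide was added, and mean BODIPY fluorescence of 5000 viable PI-negative cells was taken from histogram plots.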

[9] = oral administration of UDCA; ref [41]; cited from earlier work
NASH = settings: cited from earlier work
[10] = 0.5mg/g in high fat food, 7 weeks

C[C@H](CCC(=O)O)[C@H]1CC[C@H]2[C@@H]3CC[C@@H]4C[C@H](O)CC[C@]4(C)[C@H]3C[C@H](O)[C@]12C [DCA, deoxycholic acid]
IC50 (human FATP5): 0.19 µM
IC50 (human FATP2): 5 µM
inhibition of FATP4 LCFA uptake (hsFATP4): neither DCA, UDCA, nor LCA inhibited; also recorded: No inhibition
Reversible Inhibition (FATP5 and FATP2): reversible and Yes
toxicity (XTT assay) (293 cells): did not display any cytotoxicity
inhibition of LCFA uptake by primary mouse hepatocytes [1]: inhibited hepatocyte LCFA uptake significantly
inhibition of LCFA uptake by FATP5-null primary hepatocytes [2]: abolished
cytotoxicity to primary mouse hepatocytes (XTT) [3]: not associated with toxicity
uptake of 2-deoxy-D-[3H]glucose/glucose mix [4]: without affecting uptake
uptake of radiolabeled fatty acids ([4]; 20 μM fatty acid): inhibit the uptake of a wide range of fatty acids
effect on in vivo hepatic LCFA uptake in FATP5 KO (hepatic LCFA uptake; FATP5 KO mice, 6.4mg/kg): abolished
effect on in vivo hepatic LCFA uptake (hepatic LCFA uptake; WT mice, acute injection): inhibitory effect was observed
acute reduction of hepatic LCFA uptake (hepatic LCFA uptake; in vivo, DCA injections): 31%
body weight ([5]; 47 days): nor did it affect food consumption or body weight
food consumption ([5]; 47 days): nor did it affect food consumption or body weight
respiration ([5]; 47 days): neither triggered an increase in respiration
reduction in the triglyceride content of the liver ([5]; 47 days, WT): 68%
triglyceride content of the liver ([5]; 47 days, WT, vehicle 6.6): 2.1 mg TAG/g protein
liver TAG in FATP5-null animals ([5]; FATP5-null): did not cause a further reduction in liver TAG
body weight (hepatic TAG content; [10]): Neither DCA nor LCA feeding resulted in changes
caloric output over a 36h period (hepatic TAG content; [10]): Neither DCA nor LCA feeding resulted in changes
food intake (hepatic TAG content; [10]): Neither DCA nor LCA feeding resulted in changes
respiratory rate (hepatic TAG content; [10]): Neither DCA nor LCA feeding resulted in changes
lipid droplets in BODIPY-stained liver sections (hepatic TAG content; 0.05% DCA in high-fat diet): markedly reduced lipid droplets
hepatotoxicity or fibrosis (ALT/AST assays, liver morphology) (hepatic TAG content; 0.05% DCA in high-fat diet, 49 days): did not lead to hepatotoxicity or fibrosis
reduction in hepatic TAG content (hepatic TAG content; 0.05% in high-fat diet, 7 weeks): approximately 50%
acute liver LCFA absorption ([6]; DCA 0 to 0.2% in high-fat food): dose dependent reduction
circulating liver enzymes (serum AST) ([6]; DCA 0 to 0.2% in high-fat food): without causing a detectable increase
circulating lipids in the form of TAG and cholesterol ([6]; dietary DCA 0.03%-0.4%): unchanged
intestinal fatty acid absorption (labeled fatty acid in the circulation) [7]: not suppressed; also recorded: no significant effect
TGR5 activation (TGR5): activate TGR5 equally

C[C@H](CCC(=O)O)[C@H]1CC[C@H]2[C@@H]3[C@@H](O)C[C@@H]4C[C@H](O)CC[C@]4(C)[C@H]3CC[C@]12C [UDCA, ursodeoxycholic acid, reference compound]
IC50 (human FATP5): 5 µM
inhibition of FATP4 LCFA uptake (hsFATP4): neither DCA, UDCA, nor LCA inhibited; also recorded: No inhibition
Reversible Inhibition (FATP5 and FATP2): Yes
inhibition of LCFA uptake by primary human hepatocytes [8]: inhibited LCFA uptake
inhibition of LCFA uptake by primary mouse hepatocytes [1]: inhibited LCFA uptake
inhibition of LCFA uptake by FATP5-null primary hepatocytes [2]: failed to inhibited LCFA uptake
cytotoxicity to primary mouse hepatocytes (XTT) [3]: without any detectable cytotoxic effects
circulating UDCA levels [9]: over 17 μM
effect on hepatosteatosis and NASH versus placebo (NASH; 13–15 mg/kg/day over 2 years, 166 patients, ref [43]): did not produce an effective result as compared to placebo
overall histology (NASH; 23–28 mg/kg/day for 18 months, 185 NASH patients, ref [44]): failed to improve the overall histology
